Activity calls are given as the source filed them. The calls are words filed in the database; no cut-off is given here.
Tests used:
[1] = tested on: PC-3; assay: Cytotoxicity against androgen independent human PC3 cells assessed as cell viability at 50 uM after 24 hrs by alamar blue assay; assay type: functional; details: for viability at 50 µM: PC-3, 24 h, read-out: Activity
[2] = target: T1, Androgen receptor (Homo sapiens) (UniProt P10275); assay: Displacement of fluormone from AR LBD after 4 hrs by fluorescence polarization assay; details: concentration not given here
T1 sequence (whole entry): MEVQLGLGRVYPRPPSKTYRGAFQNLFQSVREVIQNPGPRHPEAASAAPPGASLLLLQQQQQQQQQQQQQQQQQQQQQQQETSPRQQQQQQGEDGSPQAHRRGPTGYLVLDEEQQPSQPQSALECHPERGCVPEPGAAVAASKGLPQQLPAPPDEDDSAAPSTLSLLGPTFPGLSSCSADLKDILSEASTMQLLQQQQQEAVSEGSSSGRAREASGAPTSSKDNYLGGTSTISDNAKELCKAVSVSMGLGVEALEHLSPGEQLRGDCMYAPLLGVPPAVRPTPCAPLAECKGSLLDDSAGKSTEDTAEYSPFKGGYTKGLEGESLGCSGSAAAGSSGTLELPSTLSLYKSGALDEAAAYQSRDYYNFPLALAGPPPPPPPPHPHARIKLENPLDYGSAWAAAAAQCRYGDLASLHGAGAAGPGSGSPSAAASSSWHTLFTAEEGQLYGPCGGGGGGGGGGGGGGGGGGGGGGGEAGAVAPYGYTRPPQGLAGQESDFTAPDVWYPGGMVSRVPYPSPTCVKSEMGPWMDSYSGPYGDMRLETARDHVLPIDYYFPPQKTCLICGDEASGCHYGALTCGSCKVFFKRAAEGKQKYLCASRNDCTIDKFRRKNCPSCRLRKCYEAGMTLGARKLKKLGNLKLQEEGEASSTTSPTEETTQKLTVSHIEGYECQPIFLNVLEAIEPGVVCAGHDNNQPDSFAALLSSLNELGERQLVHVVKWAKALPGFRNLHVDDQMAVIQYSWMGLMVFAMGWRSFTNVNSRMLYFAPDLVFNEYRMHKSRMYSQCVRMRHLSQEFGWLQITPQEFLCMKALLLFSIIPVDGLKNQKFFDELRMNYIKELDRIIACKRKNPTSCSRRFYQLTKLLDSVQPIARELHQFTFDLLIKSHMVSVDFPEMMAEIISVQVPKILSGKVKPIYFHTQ

[3] = target: T2, Progesterone receptor (Homo sapiens) (UniProt P06401); assay: Antagonist activity at PR assessed as inhibition of progesterone-induced fluorescent labelled SRC1-4 recruitment at 100 uM after 2 to 4 hrs by TR-FRET assay; assay type: functional
T2 sequence (whole entry): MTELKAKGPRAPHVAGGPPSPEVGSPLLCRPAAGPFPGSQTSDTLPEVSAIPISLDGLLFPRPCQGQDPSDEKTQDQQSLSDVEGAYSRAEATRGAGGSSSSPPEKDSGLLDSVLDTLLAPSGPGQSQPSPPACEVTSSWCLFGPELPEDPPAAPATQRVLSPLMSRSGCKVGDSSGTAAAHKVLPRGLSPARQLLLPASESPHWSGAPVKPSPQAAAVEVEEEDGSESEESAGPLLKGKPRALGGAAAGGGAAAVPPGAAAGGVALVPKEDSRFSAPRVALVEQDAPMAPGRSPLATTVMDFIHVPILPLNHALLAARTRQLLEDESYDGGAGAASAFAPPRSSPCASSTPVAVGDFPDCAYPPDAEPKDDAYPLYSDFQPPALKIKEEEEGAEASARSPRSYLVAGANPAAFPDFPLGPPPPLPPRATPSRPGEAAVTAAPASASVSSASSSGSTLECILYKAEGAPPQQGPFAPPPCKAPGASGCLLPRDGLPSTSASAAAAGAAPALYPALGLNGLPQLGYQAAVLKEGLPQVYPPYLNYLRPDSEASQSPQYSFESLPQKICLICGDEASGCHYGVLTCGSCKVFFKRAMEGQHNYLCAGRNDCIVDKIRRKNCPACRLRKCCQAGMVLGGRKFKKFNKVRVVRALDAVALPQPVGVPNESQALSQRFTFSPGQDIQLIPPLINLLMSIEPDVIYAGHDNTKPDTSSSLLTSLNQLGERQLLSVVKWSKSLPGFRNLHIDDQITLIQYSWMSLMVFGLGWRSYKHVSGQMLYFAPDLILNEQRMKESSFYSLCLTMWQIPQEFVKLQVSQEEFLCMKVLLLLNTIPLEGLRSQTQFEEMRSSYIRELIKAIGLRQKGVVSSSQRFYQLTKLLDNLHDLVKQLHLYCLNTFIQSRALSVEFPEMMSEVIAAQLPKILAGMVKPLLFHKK
Procedure, shortened: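 TR-FRET coactivator recruitment with PR ligand-binding domain, fluorescent SRC1-4 peptide and Tb anti-GST antibody, with progesterone at its EC80. Compounds were tested from 100 to 1 μM at 1% DMSO final in coregulator buffer with 5 mM DTT. […] Two independent experiments, each in triplicate; IC50 from variable-slope fit.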

[4] = Cytotoxicity against human PWR-1E cells assessed as cell viability at 50 uM after 24 hrs by alamar blue assay; assay type: cell-based; details: read-out: Activity
[5] = tested on: LNCaP; assay: Cytotoxicity against androgen dependent human LNCAP cells assessed as cell viability at 50 uM after 24 hrs by alamar blue assay; assay type: functional; details: read-out: Activity
[6] = tested on: CWR22R; assay: Antiproliferative activity against human 22Rv1 cells assessed reduction of CPA-induced PSA expression after 2 hrs by ELISA; assay type: functional, cell-based
[7] = target: T1, Androgen receptor (Homo sapiens); assay: Antagonist activity at androgen receptor in androgen dependent human LNCAP cells assessed reduction of CPA-induced PSA expression at 10 uM after 2 hrs by ELISA; assay type: functional, cell-based
[8] = target: T1, Androgen receptor (Homo sapiens); assay: Partial agonist activity at androgen receptor in human LNCAP cells assessed effect on CPA-induced PSA expression after 2 hrs by ELISA; assay type: functional, cell-based
[9] = target: T1, Androgen receptor (Homo sapiens); assay: Antagonist activity at androgen receptor in androgen dependent human LNCAP cells assessed reduction of DHT-induced PSA expression after 2 hrs by ELISA; assay type: functional, cell-based
[10] = tested on: LNCaP; assay: Antiproliferative activity against androgen dependent human LNCAP cells assessed as reduction of DHT-induced cell count after 5 days by alamar blue assay; assay type: functional, cell-based
Procedure, shortened: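 LNCaP cells deprived of steroids for 48 h in phenol red-free RPMI with 10% charcoal-stripped FBS, then seeded at 2 × 10^4 cells/mL. Treated 5 days with compound (10 and 20 μM) with or without 0.1 nM DHT, 0.1% DMSO final. Medium and treatments renewed every second day after PBS washes. Growth read by AlamarBlue; two experiments, n = 6.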

[11] = target: T1, Androgen receptor (Homo sapiens); assay: Antagonist activity at androgen receptor in androgen dependent human LNCAP cells assessed reduction of CPA-induced PSA expression after 2 hrs by ELISA; assay type: functional, cell-based
[12] = target: T1, Androgen receptor (Homo sapiens); assay: Agonist activity at androgen receptor in human LNCAP cells assessed effect on CPA-induced PSA expression after 2 hrs by ELISA; assay type: functional, cell-based
[13] = tested on: CWR22R; assay: Antiproliferative activity against human 22Rv1 cells assessed effect on DHT-induced PSA expression after 2 hrs by ELISA; assay type: functional, cell-based

Compound | Activity [1] | inhibition [2] | viability at 50 µM [1] | inhibition [3] | viability at 24 h, 50 µM [4] | viability at 50 µM [5] | Activity [6] | Activity [7] | Activity [8] | Activity [9] | Activity [10] | Activity [11] | Activity [12] | Activity [13]
CC(=O)O[C@]1(C(C)=O)CC[C@H]2[C@@H]3C=C(Cl)C4=CC(=O)[C@@H]5C[C@@H]5[C@]4(C)[C@H]3CC[C@@]21C | Active |  |  |  |  |  |  |  |  |  |  |  |  | 
O=C(N/N=C/c1cc(Br)ccc1O)c1cc2ccccc2cc1O |  | 0% | 50% | 50% | 50% | 50% |  |  |  |  |  |  |  | 
COc1cc(/C=N/NC(=O)c2cc3c(ccc4ccccc43)o2)cc(OC)c1O |  | 0% | 80% | 30% | 80% | 80% | Active | Active | Active | Dose-dependent effect | Dose-dependent effect | Dose-dependent effect | Active | inactive

Reference: ChEMBL document CHEMBL2086322, “"True" antiandrogens-selective non-ligand-binding pocket disruptors of androgen receptor-coactivator interactions: novel tools for prostate cancer” (J Med Chem, 2012)
